Results: ChEMBL document CHEMBL4834396, “Molecular Recognition and Imaging of Human Telomeric G-Quadruplex DNA in Live Cells: A Systematic Advancement of Thiazole Orange Scaffold To Enhance Binding Specificity and Inhibition of Gene Expression” (J Med Chem, 2021)
Active and inactive are the calls of the source. The calls are words filed in the database; no cut-off is given here.

Key:
[1] = tested on: Quadruplex DNA; assay: Stabilization of telomeric Htg24 G-quadruplex DNA (unknown origin) assessed as inhibition of DNA amplification at 20 uM by PCR analysis; type: nucleic-acid assay
Outline: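 Taq polymerase stop assay: Htg24 or its non-G4 mutant template (5 μM) with 2 μM of each oligomer, […] and ligand at 0–20 μM. Cycling was 94 °C for 5 min, then 30 cycles of 94/56/72 °C at 30 s each. Products were resolved on 15% PAGE and stained with SYBR Gold.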

[2] = tested on: Quadruplex DNA; assay: Binding affinity to G4 quadruplex DNA in human HeLa cells assessed as BG4 foci formation at 10 to 20 uM; type: cell-based; conditions: dose 10-20 µM
[3] = tested on: Quadruplex DNA [UNDEFINED MUTATION]; assay: Binding affinity to telomeric Htg24 G-quadruplex DNA A20G mutant (unknown origin) assessed as negative fluorescence signal at 5 uM under pH condition 7.4 by fluorescence titration analysis; type: nucleic-acid assay; conditions: Homo sapiens
Outline: (§1)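 Ligand 5 μM mixed with wild-type or point-mutant Htg24 in Tris-HCl buffer with 60 mM KCl; signal change calculated as (F mutant − F wild type)/F wild type.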

[4] = molecular target: Quadruplex DNA; assay: Binding affinity to c-myc promoter G-quadruplex DNA Pu27 (unknown origin) assessed as dissociation constant by isothermal titration calorimetric analysis; type: nucleic-acid assay
Outline: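 ITC at 25 °C: DNA preannealed at 95 °C for 5 min, cooled and held at 4 °C overnight, in 25 mM KH2PO4, 60 mM KCl, pH 7.4, 0.5% DMSO. DNA 10 μM in cell, ligand 500 μM in syringe; 19 injections of 4 s, 150 s apart, 750 rpm stirring; blank heat subtracted before model fitting.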

[5] = tested on: Quadruplex DNA [UNDEFINED MUTATION]; assay: Binding affinity to telomeric Htg24 G-quadruplex DNA G17A mutant (unknown origin) assessed as negative fluorescence signal at 5 uM under pH condition 7.4 by fluorescence titration analysis; type: nucleic-acid assay; conditions: Homo sapiens; outline: as §1
[6] = tested on: rRNA; assay: Binding affinity to rRNA (unknown origin) assessed as equilibrium binding constant at 5 uM at 25 degreeC […]; type: nucleic-acid assay
Outline: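 Fluorescence titration: ligand 5 μM in 10 mM Tris-HCl pH 7.4 with 60 mM KCl, nucleic acid added until saturation, 25 °C. Keq from nonlinear fit of F/F0 to an independent-site model.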

CN(C)c1ccc(/C=C/c2cc(/C=C3\Sc4ccccc4N3CCCN3CCOCC3)c3ccccc3[n+]2C)cc1.[I-] was tested, and the Activity [1] was “Active”, the Activity [2] was “Active” and the Activity [3] was “Active”. For the same compound, the Kd [4] was 3.27 µM, the Activity [5] was “Active” and the Kb [6] was 620000 M⁻¹.
